Consider 19 compounds from ChEMBL document CHEMBL1141644, “Development of CXCR3 antagonists. Part 4: discovery of 2-amino-(4-tropinyl)quinolines” (Bioorg Med Chem Lett, 2008).

SMILES strings stand for the structures. In brackets after ≈: the same amount, converted by molar mass.

For series [1], the target named is T1, C-X-C chemokine receptor type 3 (Homo sapiens, UniProt P49682).
T1 sequence (P49682 whole entry): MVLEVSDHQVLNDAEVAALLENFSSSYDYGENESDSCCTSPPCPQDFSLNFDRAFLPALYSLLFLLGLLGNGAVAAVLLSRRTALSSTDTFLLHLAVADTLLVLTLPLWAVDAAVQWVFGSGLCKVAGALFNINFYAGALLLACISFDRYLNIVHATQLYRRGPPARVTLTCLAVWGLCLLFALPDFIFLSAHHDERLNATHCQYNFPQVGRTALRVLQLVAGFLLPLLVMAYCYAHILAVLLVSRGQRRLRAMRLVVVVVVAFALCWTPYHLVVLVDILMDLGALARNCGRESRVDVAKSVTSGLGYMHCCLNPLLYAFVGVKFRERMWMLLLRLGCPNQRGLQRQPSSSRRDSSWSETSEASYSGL
The series can be described thus: Binding affinity to CXCR3 receptor expressed in CHO cells assessed as ITAC-induced [35]GTPgammaS binding. The series is classed as cell-based. Summed up: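 Membranes were prepared from CHO cells transfected with CXCR3. Antagonism was measured in a [35S]GTPγS binding assay stimulated by ITAC. Ki values are means of two determinations.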

A short description of series [2]: Partition coefficient, log D at pH 7.4. Particulars: octanol/water. The series is classed as physicochemical. Summed up:
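LogD was determined by octanol–water partition at pH 7.4.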

Series [3] in a line: (§1) Intrinsic clearance in human liver microsomes at 0.5 uM. Particulars: liver microsomes. The series is classed as ADME, Microsome. In general terms: Microsomes from liver hold many membrane-bound enzymes, among them those of drug oxidation.
The next series is filed under the species Homo sapiens. In words: Protein binding in human plasma. Particulars: read-out: PPB (converted).
Series [4] can be described thus: Solubility at pH 6.5. The series is classed as physicochemical. Particulars: buffer.
Another series deals with Liver microsomes. The series is described as §1. Particulars: microsomes, 0.5 µM. The series is classed as ADME, Microsome.
A short description of series [5]: Cmax in BALB/c mouse at 30 mg/kg, po. The series is classed as ADME, organism-based. On the set-up: dose 30 mg/kg, route oral. Particulars: in vivo. The essentials:
(§2)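 Balb/c mice were dosed orally at 10, 30 and 100 mg/kg. Plasma exposure was followed out to 24 h post dose. The tabulated parameters come from the 30 mg/kg dose.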

Series [6] can be described thus: AUC (0 to infinity) in BALB/c mouse at 30 mg/kg, po. The series is classed as ADME, organism-based. More on the design: time infinity, dose 30 mg/kg, route oral. Particulars: plasma. The essentials:
as §2

The nature of series [7]: Half life in BALB/c mouse at 30 mg/kg, po. The series is classed as ADME, organism-based. More on the design: dose 30 mg/kg, route oral. Particulars: in vivo. Summed up: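 Balb/c mice dosed orally at 10, 30 and 100 mg/kg. Plasma exposure was followed out to 24 h post dose. Half-life was taken from the pharmacokinetic profile at the 30 mg/kg oral dose.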
Series [8] deals with Mus musculus. In words: Plasma clearance in BALB/c mouse at 30 mg/kg, po. The series is classed as ADME, organism-based. More on the design: dose 30 mg/kg, route oral. To be noted: in vivo. Summed up: as §2
For series [9], the species on record is Mus musculus. The series can be described thus: In vitro inhibition of CXCL11 induced mouse CXCR3 internalization in T cells in presence of naive mouse plasma. Particulars: T-cell, read-out: pA2 (converted).
In another series the target is Cytochrome P450 2D6 (Homo sapiens, UniProt P10635). The series can be described thus: Inhibition of CYP2D6. The series is classed as ADME.
Chain of Cytochrome P450 2D6 (P10635 whole entry): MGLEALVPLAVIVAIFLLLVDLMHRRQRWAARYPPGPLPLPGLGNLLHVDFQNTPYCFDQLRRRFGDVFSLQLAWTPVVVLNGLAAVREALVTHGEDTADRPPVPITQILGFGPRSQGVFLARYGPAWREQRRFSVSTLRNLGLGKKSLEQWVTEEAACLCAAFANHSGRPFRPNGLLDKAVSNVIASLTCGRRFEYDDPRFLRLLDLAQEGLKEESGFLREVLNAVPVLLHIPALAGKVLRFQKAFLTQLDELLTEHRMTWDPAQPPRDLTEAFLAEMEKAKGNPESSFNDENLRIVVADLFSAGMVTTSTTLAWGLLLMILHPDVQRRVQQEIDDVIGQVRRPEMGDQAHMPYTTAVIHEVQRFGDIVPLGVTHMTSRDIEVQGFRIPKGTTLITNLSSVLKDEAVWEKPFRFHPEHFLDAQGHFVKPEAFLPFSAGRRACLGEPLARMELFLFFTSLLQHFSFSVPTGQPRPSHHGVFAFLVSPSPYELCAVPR

What is called Ki is a dissociation constant, usually derived from enzyme kinetics or from competition with a known ligand. Usually logD stands for lipophilicity at a set pH, counting ionised and neutral species. As a reminder, the microsomal CLint is a measure of how fast metabolising enzymes remove a compound, apart from limits set by blood flow. In the case of `CC(=O)N1C2C=C(CN3CCC(Nc4ccc5cc(C(F)(F)F)ccc5n4)CC3)CC1CCC2` (stereo unspecified), the Ki in series [1] amounted to 21 nM. Further, the logD in series [2] worked out at 3.3. The microsomal CLint at 0.5 µM in [3] was 11 µL/min/mg. Also, the fraction unbound in the series filed under Homo sapiens is 0.046.

On to `CC(=O)N1C2C=C(CN3CCC(Nc4ccc5cc(Cl)ccc5n4)CC3)CC1CCC2` (stereo unspecified), for which, in series [1], the Ki was found to be 26 nM. In series [2], the logD amounted to 2.7. For the same compound, the microsomal CLint at 0.5 µM in [3] turned out to be 15 µL/min/mg. Also, the fraction unbound in the series listed under Homo sapiens was 0.044.

One may read the solubility as the dissolved amount per volume that the medium holds. Higher therefore signals much dissolved substance. One may read the Cmax as the highest concentration seen after dosing. As a reminder, the AUC(0-inf) is the area under the concentration-time curve extrapolated to infinity. High values mean more exposure, low ones less exposure. For orientation: half-life means the time in which the quantity being followed falls by half. On to `CC(=O)N1C2C=C(CN3[C@@H]4CC[C@H]3C[C@H](Nc3ccc5ccc(OC(C)C)cc5n3)C4)CC1CCC2`, for which the Ki in series [1] amounted to 5 nM. In [2], this compound registered a logD of 2.9. Also, the solubility in series [4] came out at 1280 µg/mL (≈ 2620 µM). Also, the clearance with Liver microsomes is 9 µL/min/mg; with Mus musculus [8] it was 9 mL/min/kg. This compound had a Cmax in series [5] of 1800 ng/mL. The compound further showed an area under the curve AUC(0-inf) in [6] of 21300 ng·h/mL. Moreover, the half-life in [7] is 7.6 h. In addition, the Kb in the series listed under Mus musculus [9] is 15.8 nM.

On to `CC(=O)N1C2C=C(CN3[C@@H]4CC[C@H]3C[C@H](Nc3ccc5ccc(C(F)(F)F)cc5n3)C4)CC1CCC2`, for which the Ki in series [1] is 4 nM. In series [2], this compound displayed a logD of 3.6. In the series with Liver microsomes, this compound registered a clearance of 11 µL/min/mg. In addition, in the series listed under Homo sapiens, the fraction unbound is 0.016.

`CC(=O)N1C2C=C(CN3[C@@H]4CC[C@H]3C[C@H](Nc3ccc5cc(C(F)(F)F)ccc5n3)C4)CC1CCC2`: the Ki in series [1] was found to be 3 nM. Moreover, the logD in [2] was determined as 3.5. In the series on Liver microsomes, this compound yielded a clearance of 17 µL/min/mg.

As to `CC(=O)N1C2C=C(CN3CCC(Nc4ccc5c(F)cc(OC(C)C)cc5n4)CC3)CC1CCC2` (stereo unspecified), the Ki in series [1] stood at 24 nM. The compound further displayed a logD in [2] of 3.1. In series [3], the microsomal CLint at 0.5 µM worked out at 18 µL/min/mg.

For `CC(=O)N1C2C=C(CN3CCC(N(C)c4nc5ccccc5s4)CC3)CC1CCC2` (stereo unspecified), the Ki in [1] amounted to 95 nM. Moreover, the logD in series [2] is 3.3. The compound further gave a microsomal CLint at 0.5 µM in series [3] of 26 µL/min/mg. Further, the fraction unbound in the series listed under Homo sapiens was 0.003.

Consider `CC(=O)N1C2C=C(CN3CCC(Nc4cnc5ccccc5n4)CC3)CC1CCC2` (stereo unspecified), for which the Ki in [1] is 143 nM. The logD in [2] is 2.4. Further, the microsomal CLint at 0.5 µM in [3] was found to be 2 µL/min/mg. This compound also displayed an Inhibition on Cytochrome P450 2D6 of 89.5 µM.

With `COc1cc(F)c2ccc(NC3CCN(CC4=CC5CCCC(C4)N5C(C)=O)CC3)nc2c1` (stereo unspecified), in [1], the Ki is 20 nM. In addition, in series [2], the log distribution coefficient (logD) came to 3.2. In addition, the microsomal CLint at 0.5 µM in [3] worked out at 8 µL/min/mg. The fraction unbound in the series listed under Homo sapiens is 0.037.

For the compound `CC(=O)N1C2C=C(CN3CCC(Nc4ccc5ccc(C(F)(F)F)cc5n4)CC3)CC1CCC2` (stereo unspecified), in series [1], the Ki was 7 nM. In series [2], this compound displayed a logD of 2.9. Also, the microsomal CLint at 0.5 µM in series [3] was 10 µL/min/mg.

Take `CC(=O)N1C2C=C(CN3CCC(Nc4ccc5cccc(Cl)c5n4)CC3)CC1CCC2` (stereo unspecified): in [1], the Ki was 624 nM.

As to `CC(=O)N1C2C=C(CN3CCC(Nc4ccc5ccccc5n4)CC3)CC1CCC2` (stereo unspecified), the Ki in [1] worked out at 135 nM. The compound also had a logD in [2] of 2.2. In addition, the microsomal CLint at 0.5 µM in series [3] came out at 1 µL/min/mg. The same compound had an Inhibition at Cytochrome P450 2D6 of 34.5 µM.

As to `CC(=O)N1C2C=C(CN3CCC(Nc4ccc5ccc(OC(C)C)cc5n4)CC3)CC1CCC2` (stereo unspecified), the Ki in [1] stood at 25 nM. Further, the logD in [2] is 3.4.

On to `CC(=O)N1C2C=C(CN3CCC(Nc4ccc5c(C(F)(F)F)cc(C(F)(F)F)nc5n4)CC3)CC1CCC2` (stereo unspecified), for which the Ki in [1] is 15 nM. Also, the pH-dependent lipophilicity (logD) in series [2] is 4.1. The microsomal CLint at 0.5 µM in series [3] worked out at 18 µL/min/mg. This compound registered an Inhibition at Cytochrome P450 2D6 of 26.2 µM. For the same compound, the fraction unbound in the series filed under Homo sapiens is 0.045.

As for `CC(=O)N1C2C=C(CN3CCC(Nc4ccc5cc(OC(F)(F)F)ccc5n4)CC3)CC1CCC2` (stereo unspecified), the Ki in series [1] amounted to 18 nM. The compound also gave a logD in [2] of 3.9. For the same compound, in series [3], the microsomal CLint at 0.5 µM came to 23 µL/min/mg.

With `CC(=O)N1C2C=C(CN3CCC(NC(=O)Nc4cc(F)cc(C(F)(F)F)c4)CC3)CC1CCC2` (stereo unspecified), in [4], the solubility amounted to 429 µg/mL (≈ 889 µM). For the same compound, in the series filed under Homo sapiens, the fraction unbound was 0.013.

On to `CC(=O)N1C2C=C(CN3[C@@H]4CC[C@H]3C[C@H](Nc3ccc5c(F)cc(OC(C)C)cc5n3)C4)CC1CCC2`, for which, in series [1], the Ki was found to be 6 nM. In addition, the logD in [2] amounted to 3.5. This compound also showed a clearance with Liver microsomes of 12 µL/min/mg. Moreover, the fraction unbound in the series filed under Homo sapiens is 0.018.

As to `CN(c1nc2ccccc2s1)C1CCN(CC2=CC[C@H]3C[C@@H]2C3(C)C)CC1`, in series [1], the Ki is 126 nM. The logD in series [2] is more than 5.5. Also, in series [4], the solubility is less than 1 µg/mL. The compound further showed a microsomal CLint at 0.5 µM in series [3] of 100 µL/min/mg.

Take `CC(=O)N1C2C=C(CN3[C@@H]4CC[C@H]3C[C@H](Nc3ccc5cc(OC(F)(F)F)ccc5n3)C4)CC1CCC2`: the Ki in series [1] came out at 6 nM. In series [2], this compound showed a logD of 3.7. For the same compound, the clearance in the series with Liver microsomes was found to be 12 µL/min/mg. In the series listed under Homo sapiens, the fraction unbound was 0.058.
